Consider one molecule from ChEMBL document CHEMBL4152184, “NB 06: From a simple lysosomotropic aSMase inhibitor to tools for elucidating the role of lysosomes in signaling apoptosis and LPS-induced inflammation” (Eur J Med Chem, 2018).

Assay [1] has as its system MONO-MAC-6. The experiment in a line: Upregulation of CXCL10 mRNA expression level in LPS-stimulated human MONO-MAC-6 cells at 5 uM preincubated for 30 mins followed by LPS stimulation measured after 4 hrs by oligonucleotide array hybridization assay (reference value: 3.07). Type of assay: functional.
The test system of assay [2] is MONO-MAC-6. The experiment in a line: Downregulation of CXCL2 mRNA expression level in human MONO-MAC-6 cells at 5 uM incubated for 30 mins measured after 4 hrs by qRT-PCR method relative to control. Type of assay: functional.
Assay [3] deals with MONO-MAC-6. The experiment in a line: Upregulation of IL23A mRNA expression level in human MONO-MAC-6 cells at 5 uM incubated for 30 mins measured after 1 hr by qRT-PCR method relative to control. Type of assay: functional.
Assay [4] has as its system MONO-MAC-6. The experiment in a line: Downregulation of ICAM1 mRNA expression level in LPS-stimulated human MONO-MAC-6 cells at 5 uM preincubated for 30 mins followed by LPS stimulation measured after 2 hrs by oligonucleotide array hybridization assay (reference value: 1.94). Type of assay: functional. The gist of the method:
(§1)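 Total RNA was isolated, transcribed and labeled with DY-647 dye, then co-hybridized with DY-548-labeled cDNA from untreated cells on an inflammation oligonucleotide chip (780 gene probes). Differential expression >1.5 was taken as significant.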

Assay [5] concerns MONO-MAC-6. The experiment in a line: Upregulation of PTX3 mRNA expression level in LPS-stimulated human MONO-MAC-6 cells at 5 uM preincubated for 30 mins followed by LPS stimulation measured after 2 hrs by oligonucleotide array hybridization assay (reference value: 1.56). It counts as functional.
The test system of assay [6] is MONO-MAC-6. The experiment in a line: Downregulation of ICAM1 mRNA expression level in human MONO-MAC-6 cells at 5 uM incubated for 30 mins measured after 4 hrs by oligonucleotide array hybridization assay relative to control. Type of assay: functional. The gist of the method: as §1
In assay [7] the test system is MONO-MAC-6. The experiment in a line: Downregulation of TNFalpha mRNA expression level in human MONO-MAC-6 cells at 5 uM incubated for 30 mins measured after 2 hrs by qRT-PCR method relative to control. It counts as functional.
The test system of assay [8] is MONO-MAC-6. The experiment in a line: Upregulation of ICAM1 mRNA expression level in LPS-stimulated human MONO-MAC-6 cells at 5 uM preincubated for 30 mins followed by LPS stimulation measured after 4 hrs by oligonucleotide array hybridization assay (reference value: 2.88). Type of assay: functional.
In assay [9] the target is T1, Acid ceramidase (Homo sapiens) (UniProt Q13510).
T1 sequence (whole entry): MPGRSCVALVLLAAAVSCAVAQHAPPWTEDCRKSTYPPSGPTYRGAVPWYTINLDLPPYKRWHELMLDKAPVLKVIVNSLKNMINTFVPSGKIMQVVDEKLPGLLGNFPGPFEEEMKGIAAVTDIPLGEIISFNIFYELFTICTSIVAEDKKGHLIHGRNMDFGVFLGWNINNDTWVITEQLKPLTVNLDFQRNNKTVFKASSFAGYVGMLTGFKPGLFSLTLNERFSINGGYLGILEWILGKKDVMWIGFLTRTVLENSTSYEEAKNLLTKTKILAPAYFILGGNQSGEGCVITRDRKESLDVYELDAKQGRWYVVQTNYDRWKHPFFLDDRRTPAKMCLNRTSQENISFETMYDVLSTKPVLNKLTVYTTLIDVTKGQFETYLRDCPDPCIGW
The experiment in a line: Inhibition of acid ceramidase in human PBMC assessed as ratio of C16-ceramide/lipid phosphate level at 10 uM incubated for 30 mins measured after 4 hrs by HPLC method. Type of assay: cell-based. The gist of the method:
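Human macrophages from primary culture were preincubated 30 min with 10 µM compound. They were then stimulated 4 h with mmLDL (54 µg/mL), TNFalpha (3 ng/mL) or exogenous C6-ceramide (10 µM), or left unstimulated. Individual ceramide species (C16 and C24:1) were quantified in the cell lipid extracts.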

In assay [10] the test system is MONO-MAC-6. The experiment in a line: Upregulation of PTX3 mRNA expression level in LPS-stimulated human MONO-MAC-6 cells at 5 uM preincubated for 30 mins followed by LPS stimulation measured after 4 hrs by oligonucleotide array hybridization assay (reference value: 4.65). Type of assay: functional.
In assay [11] the test system is MONO-MAC-6. The experiment in a line: Downregulation of IL-6 mRNA expression level in human MONO-MAC-6 cells at 5 uM incubated for 30 mins measured after 4 hrs by qRT-PCR method relative to control. Type of assay: functional. A general note: Real-time PCR tracks product formation cycle by cycle.
For assay [12], the system named is MONO-MAC-6. The experiment in a line: Upregulation of CXCL2 mRNA expression level in LPS-stimulated human MONO-MAC-6 cells at 5 uM preincubated for 30 mins followed by LPS stimulation measured after 1 hr by oligonucleotide array hybridization assay (reference value: 1.42). Type of assay: functional.
The test system of assay [13] is MONO-MAC-6. The experiment in a line: Upregulation of CXCL2 mRNA expression level in LPS-stimulated human MONO-MAC-6 cells at 5 uM preincubated for 30 mins followed by LPS stimulation measured after 2 hrs by qRT-PCR method (reference value: 4.77). Type of assay: functional.
The test system of assay [14] is MONO-MAC-6. The experiment in a line: Upregulation of IL23A mRNA expression level in LPS-stimulated human MONO-MAC-6 cells at 5 uM preincubated for 30 mins followed by LPS stimulation measured after 6 hrs by qRT-PCR method (reference value: 7.18). Type of assay: functional.
Assay [15] relates to MONO-MAC-6. The experiment in a line: Downregulation of CXCL2 mRNA expression level in human MONO-MAC-6 cells at 5 uM incubated for 30 mins measured after 1 hr by oligonucleotide array hybridization assay relative to control. It counts as functional. The gist of the method:
as §1

Assay [16] concerns MONO-MAC-6. The experiment in a line: Upregulation of TNFalpha mRNA expression level in LPS-stimulated human MONO-MAC-6 cells at 5 uM preincubated for 30 mins followed by LPS stimulation measured after 2 hrs by qRT-PCR method (reference value: 3.10). It counts as functional.
Assay [17] deals with MONO-MAC-6. The experiment in a line: Upregulation of CXCL10 mRNA expression level in LPS-stimulated human MONO-MAC-6 cells at 5 uM preincubated for 30 mins followed by LPS stimulation measured after 6 hrs by oligonucleotide array hybridization assay (reference value: 1.57). Type of assay: functional.
The test system of assay [18] is MONO-MAC-6. The experiment in a line: Downregulation of CCL20 mRNA expression level in human MONO-MAC-6 cells at 5 uM incubated for 30 mins measured after 1 hr by oligonucleotide array hybridization assay relative to control. It counts as functional. The gist of the method: as §1

On to `COc1ccc(CCN(C)CCCn2c3ccccc3c3ccccc32)cc1`, for which the “fold change (FC)” value stood at 1.01 with MONO-MAC-6 [1]; 1.845 with MONO-MAC-6 [2]; 1.01 with MONO-MAC-6 [3]; 1.14 in the assay on MONO-MAC-6 [4]; 1.2 with MONO-MAC-6 [5]; 1.57 in the assay on MONO-MAC-6 [6]. Also, the “fold change (FC)” value was 3.78 in the assay with MONO-MAC-6 [7]; 1.31 with MONO-MAC-6 [8]; 1.91 in the assay on MONO-MAC-6 [10]; 2.25 with MONO-MAC-6 [11]; 1.14 in the assay with MONO-MAC-6 [12]; 5.03 in the assay on MONO-MAC-6 [13]. Also, the “fold change (FC)” value in the assay with MONO-MAC-6 [14] came to 1.1; in the assay on MONO-MAC-6 [15] it was 1.12; in the assay on MONO-MAC-6 [16], 1.34; in the assay with MONO-MAC-6 [17] it was 1.12; with MONO-MAC-6 [18] it was 1.09. Moreover, in assay [9], the Ratio was 0.38.
